The nature of data set [1]: Dynamic PET imaging in wild-type mice. The following applies: wt male mice. The class given is in vivo, mouse. The gist of the method:
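Three male C57BL/6 mice (7.5 months, 29–32 g) given an i.v. bolus of the [18F] tracer (9.1 ± 1.1 MBq; Am 18 ± 10 GBq/μmol). 60-min dynamic PET/MRI in 33 frames, FBP reconstruction. Decay-corrected, no attenuation or scatter correction. Whole-brain TAC via MR template atlas; SUV = regional radioactivity normalised to injected activity and body weight.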

Data set [2] can be described thus: Dynamic PET imaging in healthy rats. In kind it is in vivo, rat. The gist of the method: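 Two healthy Sprague-Dawley rats, 3 months old (male 358 g, female 241 g), injected i.v. with 15.5 and 16.5 MBq of the [18F] tracer (Am 19 and 8 GBq/μmol). 120-min dynamic PET/MRI in 39 frames, FBP with Hann filter. Decay-corrected, without attenuation or scatter correction. Whole-brain TAC from MR template atlas; SUV normalised to injected activity and body weight.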

Data set [3] in a line: Baseline dynamic PET imaging in non-human primate. In kind it is in vivo, rhesus monkey (Macaca mulatta). The following applies: rhesus monkey, i.v. 185 MBq. The gist of the method:
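Rhesus monkey sedated with ketamine (15 mg/kg i.m.) plus glycopyrrolate (0.01 mg/kg i.m.), intubated, and kept under isoflurane (0.5–2.0%) in 40% oxygen/air. CT scan for attenuation correction. The [18F] tracer (185 MBq, <1.0 microgram mass) was given as a slow i.v. bolus (~20 s) with saline flush. Dynamic 90-min scan in 27 frames, FBP-reconstructed with full corrections. Whole-brain ROI time-activity curve in SUV.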

The nature of data set [4]: Radiometabolite analysis of blood samples in non-human primate. The settings on record: rhesus monkey blood, 10 min. The class given is in vivo, rhesus monkey (Macaca mulatta). An outline of the steps:
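Anesthetised rhesus monkey given 185 MBq of the [18F] tracer as an i.v. bolus. Venous blood (~3 mL) drawn via saphenous catheter at 2, 10, 30, 45 and 90 min post-injection. Samples analysed by radio-HPLC for radiolabelled metabolites and the time-varying fraction of unmetabolized parent tracer.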

The nature of data set [5]: Lipophilicity by shake-flask method. The following applies: 1-octanol. The class given is physicochemical.
Data set [6] is classed as in vitro ADME. The following applies: human.
Data set [7] is classed as in vitro ADME. The following applies: rat.
Data set [8] deals with T1, melatonin binding site (MT3 (ML2)) on quinone dehydrogenase 2 (Mesocricetus auratus, UniProt A0ABM2YAB8).
T1 sequence (A0ABM2YAB8 1-231): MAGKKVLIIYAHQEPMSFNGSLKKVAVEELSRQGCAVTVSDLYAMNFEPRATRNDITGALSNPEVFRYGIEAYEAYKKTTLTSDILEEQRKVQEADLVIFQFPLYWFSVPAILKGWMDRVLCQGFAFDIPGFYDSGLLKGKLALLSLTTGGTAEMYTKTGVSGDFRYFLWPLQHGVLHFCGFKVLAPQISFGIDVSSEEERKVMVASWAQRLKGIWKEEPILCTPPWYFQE
As to the kind of experiment: Off-target selectivity screen. The following applies: 1.0 μM, specific radioligand.

Data set [9] concerns 93 CNS receptors and enzymes, including MAO-A and MAO-B. Nature of the data set: Off-target selectivity screen. In kind it is binding. The settings on record: 93 proteins including MAO-A and MAO-B, 1.0 μM.
For the next data set, the target named is P-glycoprotein (Homo sapiens, UniProt P08183). The following applies: MDCK-MDR1.
For data set [10] the following is noted: human.
For data set [11] the following is noted: rat.

Like-named read-outs stand apart in the source and are kept apart here.

Sequence of P-glycoprotein (P08183 whole entry): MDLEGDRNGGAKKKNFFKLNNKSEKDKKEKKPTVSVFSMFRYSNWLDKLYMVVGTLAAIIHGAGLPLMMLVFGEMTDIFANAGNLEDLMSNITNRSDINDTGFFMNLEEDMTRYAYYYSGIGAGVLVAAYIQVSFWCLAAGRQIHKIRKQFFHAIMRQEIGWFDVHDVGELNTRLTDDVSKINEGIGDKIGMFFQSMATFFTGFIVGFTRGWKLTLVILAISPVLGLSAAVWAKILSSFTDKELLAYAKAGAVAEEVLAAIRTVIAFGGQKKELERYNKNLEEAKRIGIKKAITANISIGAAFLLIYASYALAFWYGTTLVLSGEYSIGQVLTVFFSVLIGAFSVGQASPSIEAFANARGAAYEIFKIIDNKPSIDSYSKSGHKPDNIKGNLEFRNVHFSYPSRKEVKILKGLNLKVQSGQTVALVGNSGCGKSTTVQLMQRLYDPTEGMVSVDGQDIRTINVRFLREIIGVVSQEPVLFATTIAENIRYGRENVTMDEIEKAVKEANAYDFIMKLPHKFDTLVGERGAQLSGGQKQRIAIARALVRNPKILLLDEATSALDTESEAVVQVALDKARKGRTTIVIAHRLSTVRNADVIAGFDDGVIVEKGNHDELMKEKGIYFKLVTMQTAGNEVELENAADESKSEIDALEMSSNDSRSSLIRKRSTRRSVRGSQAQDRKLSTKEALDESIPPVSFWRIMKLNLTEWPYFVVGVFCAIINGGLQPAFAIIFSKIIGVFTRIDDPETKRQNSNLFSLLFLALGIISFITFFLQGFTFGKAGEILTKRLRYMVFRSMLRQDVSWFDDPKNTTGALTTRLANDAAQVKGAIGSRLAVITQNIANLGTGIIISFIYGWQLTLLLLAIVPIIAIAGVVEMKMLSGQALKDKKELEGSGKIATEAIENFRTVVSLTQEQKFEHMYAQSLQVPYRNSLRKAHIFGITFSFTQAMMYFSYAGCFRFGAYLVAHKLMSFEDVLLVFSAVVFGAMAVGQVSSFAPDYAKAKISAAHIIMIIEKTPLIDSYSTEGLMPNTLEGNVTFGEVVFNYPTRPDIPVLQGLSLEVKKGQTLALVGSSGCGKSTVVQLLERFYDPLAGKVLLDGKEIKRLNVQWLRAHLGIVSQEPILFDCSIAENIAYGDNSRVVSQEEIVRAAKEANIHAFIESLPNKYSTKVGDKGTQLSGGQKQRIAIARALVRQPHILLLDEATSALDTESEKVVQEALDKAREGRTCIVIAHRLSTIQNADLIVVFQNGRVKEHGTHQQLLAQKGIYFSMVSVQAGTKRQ

Consider `OCC1CCN(c2ccc(-c3cc4cc(O)ccc4[nH]3)c([18F])n2)CC1` [[^18F]CBD-2115], for which the “maximum radioactivity in whole brain” value in [1] (i.v. bolus 9.1 ± 1.1 MBq) is on record as 0.66 SUV; in data set [2] (i.v. 15.5 and 16.5 MBq) it was 0.5 SUV. Also, the “whole brain radioactivity after 30 min” value is listed as “below 0.1 SUV” in data set [1] (i.v., after 30 min) and “below 0.1 SUV” in data set [2] (i.v., after 30 min). Also, the peak brain activity in [3] worked out at 0.65 SUV. Also, the “time to peak brain activity” value in [3] is on record as not above 2 min. Moreover, the “brain activity after 25 min” value in data set [3] (after 25 min) is reported as “below 0.2 SUV”. Further, the “fraction of unmetabolized parent” value in data set [4] amounted to 45%. In data set [5], this compound gave a logD7.4 of 2.99 ± 0.15.

As for `OCC1CCN(c2ccc(-c3cc4cc(O)ccc4[nH]3)c(F)n2)CC1` [CBD-2115], the figures for the “stability in liver microsomes” value in [6] and in data set [7] were 8.56 mL/min/kg and 63.84 mL/min/kg, respectively. For the same compound, the interaction with off-target entry in data set [8] is given as “specific interaction”. Moreover, the affinity for off-targets entry in data set [9] is on record as “no significant affinity”. For the same compound, the “efflux ratio (B-A/A-B)” value on P-glycoprotein was 0.98. Moreover, the “free fraction in blood plasma” value in data set [10] came to 2.70%; in data set [11] it was 2.85%.

These data come from article PMC9350900 (ACS chemical neuroscience, 2021).
